This is an account of results in ChEMBL document CHEMBL1152413, “Glucose-based spiro-heterocycles as potent inhibitors of glycogen phosphorylase” (Bioorg Med Chem, 2009).

Broadly, the pKi is the Ki on a negative log10 scale, so that one unit is a factor of ten. A high value points to a low Ki. By pIC50 is commonly meant the negative decadic logarithm of the IC50, by convention in mol/L.

pIC50, pKi: −log10 of the molar value. Activity calls are given as the source filed them. The rule behind the calls is not given here. Where only a bound is given, the exact number is not on record here.

In data set [1] the target is T1, Glycogen phosphorylase, muscle form (Oryctolagus cuniculus, UniProt P00489).
T1 sequence (P00489 whole entry): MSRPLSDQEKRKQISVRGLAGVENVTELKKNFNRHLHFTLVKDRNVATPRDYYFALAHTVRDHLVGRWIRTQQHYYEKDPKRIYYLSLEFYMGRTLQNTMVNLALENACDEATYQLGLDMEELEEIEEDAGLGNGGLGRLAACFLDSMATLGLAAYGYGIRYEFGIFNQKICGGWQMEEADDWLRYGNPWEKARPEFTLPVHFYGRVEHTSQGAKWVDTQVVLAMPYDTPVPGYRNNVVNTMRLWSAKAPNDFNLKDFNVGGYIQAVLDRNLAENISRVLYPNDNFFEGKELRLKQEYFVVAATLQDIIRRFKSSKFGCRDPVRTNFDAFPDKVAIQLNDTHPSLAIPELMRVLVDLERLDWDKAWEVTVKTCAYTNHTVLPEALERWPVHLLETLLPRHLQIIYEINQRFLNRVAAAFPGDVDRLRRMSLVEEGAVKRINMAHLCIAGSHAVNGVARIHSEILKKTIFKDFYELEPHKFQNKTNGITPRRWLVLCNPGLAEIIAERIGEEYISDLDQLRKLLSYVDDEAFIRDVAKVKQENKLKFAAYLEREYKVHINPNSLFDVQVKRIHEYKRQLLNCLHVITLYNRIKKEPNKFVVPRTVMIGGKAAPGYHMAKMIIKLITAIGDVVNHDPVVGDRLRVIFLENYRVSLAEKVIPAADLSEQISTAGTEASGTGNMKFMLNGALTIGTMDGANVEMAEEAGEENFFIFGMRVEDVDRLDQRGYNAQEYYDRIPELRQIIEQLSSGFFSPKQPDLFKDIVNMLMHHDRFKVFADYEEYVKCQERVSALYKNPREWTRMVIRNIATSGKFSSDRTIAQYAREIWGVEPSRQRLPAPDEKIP

Data set [2] is described as follows: Solubility in DMSO. The class given is physicochemical.
In data set [3] the target is T1, Glycogen phosphorylase, muscle form. The data set can be described thus: Inhibition of rabbit muscle glycogen phosphorylase b by Lineweaver-Burke plot analysis. The method in brief: (§1)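 Glycogen phosphorylase b isolated from rabbit skeletal muscle (Fischer–Krebs method with dithiothreitol in place of L-cysteine), recrystallized at least three times. Assayed in glycogen-synthesis direction with α-D-glucose-1-phosphate 2–20 mM, glycogen 1% w/v and AMP 1 mM held constant. Inhibitors were dissolved in DMSO and diluted into 50 mM triethanolamine, 1 mM EDTA, 1 mM DTT, keeping final DMSO below 1%. Activities were analysed as Lineweaver–Burk plots by nonlinear fitting.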

Data set [4] addresses T2, Glycogen phosphorylase, muscle form (Oryctolagus cuniculus) (UniProt P00489).
T2 sequence (whole entry): T1 sequence (P00489 whole entry)
Put plainly: Inhibition of rabbit muscle glycogen phosphorylase b at 625 uM by Lineweaver-Burke plot analysis. The method in brief: as §1

Data set [5] concerns the target T2, Glycogen phosphorylase, muscle form (Oryctolagus cuniculus). Put plainly: Inhibition of rabbit muscle glycogen phosphorylase b at 312.5 uM by Lineweaver-Burke plot analysis. The method in brief: as §1

In data set [1], `OC[C@H]1O[C@]2(ON=C(c3ccc(F)cc3)S2)[C@H](O)[C@@H](O)[C@@H]1O` had a pKi of 4.32. Same read-out and setting: the same measure for `N#Cc1ccc(/C(=N\O)N[C@@H]2O[C@H](CO)[C@@H](O)[C@H](O)[C@H]2O)cc1`: 2.74.

As to `OC[C@H]1O[C@@H](S/C(=N\O)c2ccc(-c3ccccc3)cc2)[C@H](O)[C@@H](O)[C@@H]1O`, in data set [2], the solubility result is recorded as “Insoluble”. On to `OC[C@H]1O[C@@H](S/C(=N\O)c2ccc3ccccc3c2)[C@H](O)[C@@H](O)[C@@H]1O`, for which, in data set [2], the solubility result was “Insoluble”. Take `O=[N+]([O-])c1ccc(C2=NO[C@]3(O[C@H](CO)[C@@H](O)[C@H](O)[C@H]3O)S2)cc1`: in data set [3], the negative logarithm of the IC50 (pIC50) was 3.60.

`COc1ccc(C2=NO[C@]3(O[C@H](CO)[C@@H](O)[C@H](O)[C@H]3O)S2)cc1` had a pKi in data set [1] of 5.09. For the molecule `N#Cc1ccc(/C(=N/O)S[C@@H]2O[C@H](CO)[C@@H](O)[C@H](O)[C@H]2O)cc1`, the inhibition entry in data set [4] was “inactive”.

`N#Cc1ccc(C2=NO[C@]3(O[C@H](CO)[C@@H](O)[C@H](O)[C@H]3O)S2)cc1` gave a pIC50 in data set [3] of 3.15. For the molecule `COc1ccc(/C(=N/O)S[C@@H]2O[C@H](CO)[C@@H](O)[C@H](O)[C@H]2O)cc1`, the inhibition result in data set [5] is “inactive”.

For `O=[N+]([O-])c1ccc(/C(=N\O)N[C@@H]2O[C@H](CO)[C@@H](O)[C@H](O)[C@H]2O)cc1`, the inhibition entry in data set [4] is “inactive”. Take `O=[N+]([O-])c1ccc(/C(=N/O)S[C@@H]2O[C@H](CO)[C@@H](O)[C@H](O)[C@H]2O)cc1`: the pIC50 in data set [3] is less than 2.00.

Consider `OC[C@H]1O[C@@]2(ON=C(c3ccncc3)S2)[C@H](O)[C@@H](O)[C@@H]1O`, for which the inhibition result in data set [4] was “inactive”. Same read-out and setting: the same measure for `OC[C@H]1O[C@@H](S/C(=N\O)c2ccncc2)[C@H](O)[C@@H](O)[C@@H]1O`: “inactive”. The molecule `OC[C@H]1O[C@]2(ON=C(c3ccc(-c4ccccc4)cc3)S2)[C@H](O)[C@@H](O)[C@@H]1O` gave a pIC50 in data set [3] of 3.60.
